# Compounds with a hit are over-represented: about 2.8% of the library has one in this group of screens.
# HTRA1 inh – HTRA1 serine protease inhibitors, primary screen, biochemical, fluorescence polarization, HTS | Q92743 | recombinant HTRA1, FP-rhodamine activity-based probe | inhibition, % at 5.96 µM | hit rate 0.5% among 340,000 | AID 504803, 2011; in the data active means inhibition above about 36%
# PAFAH1B3 inh – PAFAH1B3 enzyme inhibitors, primary screen, biochemical, fluorescence polarization, human | Platelet-activating factor acetylhydrolase IB subunit alpha1 (Homo sapiens), Q15102 | recombinant PAFAH1B3, FP-rhodamine probe | inhibition, % at 3.39 µM | hit rate 0.28% among 340,000;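 active means inhibition above the screen-wide average of all tested compounds plus 3 SD, cut at about 25% in these data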
# Target sequence (Q15102 whole entry, looked up): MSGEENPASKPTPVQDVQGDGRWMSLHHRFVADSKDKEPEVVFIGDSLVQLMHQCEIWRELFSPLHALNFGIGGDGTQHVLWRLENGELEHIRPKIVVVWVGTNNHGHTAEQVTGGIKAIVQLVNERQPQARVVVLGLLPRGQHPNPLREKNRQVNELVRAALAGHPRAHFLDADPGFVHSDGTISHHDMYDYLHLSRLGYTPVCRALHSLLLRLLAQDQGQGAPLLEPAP
# PAFAH2 inh – PAFAH2 enzyme inhibitors, primary screen, biochemical, fluorescence polarization, human | Platelet-activating factor acetylhydrolase 2, cytoplasmic (Homo sapiens), Q99487 | recombinant PAFAH2, FP-rhodamine activity probe | inhibition, % at 3.39 µM | hit rate 0.99% among 340,000 | AID 492956, 2010;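 active means inhibition above the mean over all tested compounds plus 3 SD, cut at about 30% in these data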;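 further: inhibitors block probe labeling of enzyme so polarization drops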
# PAFAH1B2 FP inh – PAFAH1B2 enzyme inhibitors, primary screen, biochemical, fluorescence polarization, human. Platelet-activating factor acetylhydrolase IB subunit alpha2 (Homo sapiens), P68402. recombinant PAFAH1B2, FP-rhodamine activity probe. inhibition, % at 3.39 µM. hit rate 1.2% among 340,000. AID 492953, 2010;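 active means inhibition above the mean of all tested compounds plus 3 SD, cut at about 24% in these data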
# pPAFAH inh – pPAFAH enzyme inhibitors, primary screen, biochemical, fluorescence polarization, human | recombinant pPAFAH, FP-rhodamine probe fluorescence polarization | AID 463082, 2010 | inhibition, % at 3.39 µM | hit rate 1.5% among 330,000 | Platelet-activating factor acetylhydrolase (Homo sapiens), Q13093;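 active means inhibition above the mean inhibition across the screen plus 3 SD, cut at about 25% in these data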;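 further: inhibitors block binding of the rhodamine activity-based probe so polarization drops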
# mABHD4 FP – ABHD4 inhibitors, primary screen, biochemical, fluorescence polarization, mouse; inhibition, % at 8.92 µM; purified mABHD4, FP-Rh probe fluorescence polarization; hit rate 0.54% among 370,000; (Lyso)-N-acylphosphatidylethanolamine lipase (Mus musculus), Q8VD66;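 active means inhibition exceeding the mean over every tested compound plus 3 SD, cut at about 30% in these data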
# Target sequence (Q8VD66 whole entry, looked up): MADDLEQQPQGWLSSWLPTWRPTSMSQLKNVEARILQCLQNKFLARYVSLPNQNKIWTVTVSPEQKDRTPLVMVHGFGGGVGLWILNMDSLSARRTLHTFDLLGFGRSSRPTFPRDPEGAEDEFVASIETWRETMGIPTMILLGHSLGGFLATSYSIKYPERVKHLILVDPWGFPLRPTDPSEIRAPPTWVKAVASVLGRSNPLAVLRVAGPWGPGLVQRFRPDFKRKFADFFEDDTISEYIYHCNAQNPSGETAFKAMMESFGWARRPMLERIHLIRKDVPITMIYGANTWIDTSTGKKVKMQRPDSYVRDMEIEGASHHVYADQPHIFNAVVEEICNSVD
#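 Material: mouse ABHD4 enzyme, wild type; Benchmarks: S159A mutant high control, sample median low control; Buffer or medium: HEPES pH 7.0, NaCl, Pluronic buffer; Signal: fluorescence polarization; Read-out: percent inhibition of probe binding, normalized to plate controls; Timing: pre-incubation 45 min, probe exposure 60 min, at 25 °C; Dosing: 8.92 µM, single dose.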
# PAFAH2 FP conf – PAFAH2 enzyme inhibitors, confirmation, biochemical, fluorescence polarization, human; shares compounds with PAFAH2 inh; recombinant PAFAH2, FP-rhodamine activity probe; inhibition, % at 3.39 µM; hit rate 65% among 2,300;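 active means mean inhibition over three repeats above a set limit taken from the earlier primary screen, cut at about 30% in these data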;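 further: inhibitor blocks binding of rhodamine activity probe so polarization falls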
# A number is an active result; n = inactive; x = no result shown.
SMILES,HTRA1 inh,PAFAH1B3 inh,PAFAH2 inh,PAFAH1B2 FP inh,pPAFAH inh,mABHD4 FP,PAFAH2 FP conf
Cc1noc(NC(=O)c2ccccc2C(F)(F)F)c1C#N,n,n,37.5,n,n,n,n
Cc1ccc2nc(-c3ccccc3)cn2c1,n,n,n,n,n,n,x
Oc1ccc(-c2nc3ccccc3s2)c(O)c1,n,n,n,n,n,n,x
COc1ccc(C2OC(=O)c3ccccc3S2)cc1 (stereo unspecified),n,n,86,n,n,n,78
Cc1ccc2nc(Cl)nc(-c3ccccc3)c2c1,n,n,n,n,n,n,x
COc1ccc(OC)c(S(=O)(=O)N2CCC(c3cn4ccccc4n3)CC2)c1,x,x,x,x,x,n,x
Cc1ccsc1C(=O)OCC(=O)NC1CCCCC1C (stereo unspecified),n,n,86,n,n,n,82
Nc1cc(C(=O)OCC(=O)NCCC2=CCCCC2)ccc1Cl,n,n,52,n,n,n,38
Nc1ccc(C(=O)OCC(=O)Nc2cc([N+](=O)[O-])ccc2F)cc1,n,n,83,n,n,n,82
Cc1ccsc1C(=O)OCC(=O)Nc1cccc(S(=O)(=O)NC2=NCCCCC2)c1,n,n,46,n,n,n,33
COC(=O)c1ccc(-c2ccc(/C=N/NC(=O)Cc3nnc(N)s3)o2)cc1,n,n,43,n,n,n,n
O=C(CN(CCc1ccccc1)S(=O)(=O)c1ccccc1)N1CCOCC1,x,x,x,x,x,n,x
COc1ccc(C(=O)OCC(=O)Nc2ccc(Cl)c(C(F)(F)F)c2)c(OC)c1OC,n,n,67.7,n,n,n,76.8
C=CCN(CC#Cc1ccccc1)CC=C,x,x,x,x,x,n,x
CCN(CC)S(=O)(=O)c1cccc(NC(=O)COC(=O)/C=C/c2cccs2)c1,n,n,67,n,n,n,58
CCn1c(=O)n(CC(=O)N2CCN(c3ccc(F)cc3)CC2)c(=O)c2ccccc21,x,x,x,x,x,n,x
O=C(COC(=O)COc1ccc(Br)cc1)NC1CCCC1,n,n,n,n,n,n,x
CC1CCN(C2=NC(=O)N(c3ccc(Br)cc3)C(=O)C2)CC1,x,x,x,x,x,n,x
COC(=O)c1ccc(Cn2ccc3ccc(-c4ccc5ccn(Cc6ccccc6)c5c4)cc32)cc1,x,x,x,x,x,n,x
CN(CC(=O)Nc1ccc(F)c(F)c1F)C(=O)c1cc(S(=O)(=O)N(C)C)ccc1N1CCCC1,n,n,n,n,x,n,x
CCCCCCSc1cccc(-c2nc3cc(C)ccn3c2NC2CCCCC2)c1,n,n,n,n,n,n,x
O=C(COC(=O)C1C2CC3OC(=O)C1C3C2)Nc1ccc(Cl)cc1 (stereo unspecified),n,n,84,n,n,n,74
COc1cc(-c2csc(N3CCC(C(N)=O)CC3)n2)cc(OC)c1OC,x,x,x,x,x,n,x
CN(C(=O)COC(=O)c1ccc(NS(=O)(=O)c2cccs2)cc1)C1CCCCC1,n,n,70,n,n,n,72
c1ccc(-c2ccc(C3=Nn4c(nnc4-c4ccccc4)SC3)cc2)cc1,x,x,x,x,x,n,x
SMILES,HTRA1 inh,PAFAH1B3 inh,PAFAH2 inh,PAFAH1B2 FP inh,pPAFAH inh,mABHD4 FP,PAFAH2 FP conf
Cc1ccc(C(=O)OCC(=O)NCCc2ccc(F)cc2)cc1S(=O)(=O)N1CCOCC1,n,n,47,n,n,n,37
COc1ccc(/C=C/C(=O)OCC(=O)N2CCCCCC2)cc1OC,n,n,33,n,n,n,n
COc1ccc(N(C)C(=O)c2cc3c(s2)-c2ccc(Cl)cc2S(=O)(=O)C3)c(OC)c1,n,n,n,n,n,n,x
O=C(COC(=O)c1ccc(Cl)cc1)NCC1CCCCC1,n,n,58.5,n,n,n,60.0
O=C1Nc2ccccc2C1=Nc1cccc([N+](=O)[O-])c1,n,n,n,n,n,n,x
O=C(COC(=O)/C=C/c1ccco1)Nc1cccc([N+](=O)[O-])c1,n,n,84,n,n,n,85
O=C(OCC(=O)N1CCc2ccccc21)c1ccccc1F,n,n,57,n,n,n,53
O=C(O)CCC(=O)Nc1ccc(C(=O)OCC(=O)c2ccc(Cl)cc2Cl)cc1,n,n,62,n,n,n,51
O=S(=O)(c1ccc(-c2csc(Nc3ccc(Br)cc3)n2)cc1)N1CCCC1,n,n,30.3,n,n,n,n
CCC/C(=C1/c2ccccc2C(=O)N1c1ccccc1)c1ccc(C=O)o1,x,x,x,x,x,n,x
COC(=O)[C@]12C[C@H](CC(=O)NCCCN3CCCC3=O)C(=O)N(Cc3ccc(Cl)cc3Cl)C1=C[C@H](C1CCCC1)O[C@@H]2C,x,x,x,x,x,n,x
CCOc1ccc(C(NC(=O)c2ccco2)c2ccc(OC)c(OC)c2)cc1 (stereo unspecified),n,n,n,n,n,n,x
Cc1ccccc1/C(N)=N/OC(=O)c1ccc(F)cc1,n,n,n,n,n,n,x
CC(C)n1nc(C(=O)Nc2nc3ccc(S(C)(=O)=O)cc3s2)c2ccccc2c1=O,n,n,n,n,n,n,x
CSCCC(NS(=O)(=O)c1ccc(Cl)c(Cl)c1)C(=O)O (stereo unspecified),n,n,68.0,n,n,n,70.8
CN1C2CCC1CC(NC(=O)c1cccc(C(F)(F)F)c1)C2 (stereo unspecified),n,n,32,n,n,n,n
CCOc1ccc(-n2c(SCC(=O)Nc3cccc4ccccc34)nnc2-c2ccccc2)cc1,x,x,x,x,x,n,x
NC(=O)Nc1ccc(C(=O)OCC(=O)NC2CCCCC2)cc1,n,n,81,n,n,n,80
Cc1ccc(C(=O)OCC(=O)Nc2ccccc2)cc1S(=O)(=O)N1CCCCC1,n,n,49.9,n,n,n,35.7
COc1ccccc1NS(=O)(=O)c1ccc(O)c(C(N)=O)c1,n,n,n,n,n,n,x
CC(=O)N1CCCN(S(=O)(=O)c2ccc3c(c2)oc(=O)n3C)CC1,x,x,x,x,x,n,x
Cc1ccc(NC(=O)CN2CCN(c3nc(-c4ccccc4)cs3)CC2)cc1C,x,x,x,x,x,n,x
COc1cc(-c2nc3ccccn3c2/N=C/c2ccc(F)cc2)ccc1O,n,n,n,n,n,n,x

# Screening results from PubChem.
